Reference: ChEMBL document CHEMBL4411279, “Synthesis of new chalcone-based homoserine lactones and their antiproliferative activity evaluation” (Eur J Med Chem, 2019)
Calls of active or inactive are those of the source. The rule behind the calls is not given here.

Legend:
MCF7 = assay: Antiproliferative activity against human MCF7 cells after 72 hrs by MTT assay; format: functional, cell-based; conditions: MCF7, 72 h
How it was run: (§1)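 Cells seeded 3,000/well, after 24 h medium replaced with compound at 64, 32, 16, 8, 4, 2, 1, 0.5 µM; 72 h exposure, MTT read-out at 570 nm; IC50 given as mean ± SD.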

MGC-803 = assay: Antiproliferative activity against human MGC803 cells after 72 hrs by MTT assay; format: functional, cell-based; conditions: MGC-803, 72 h; how it was run: as §1
DU-145 [1] = assay: Antiproliferative activity against human DU145 cells after 72 hrs by MTT assay; format: functional, cell-based; conditions: DU-145, 72 h; how it was run: as §1
PC-3 = assay: Antiproliferative activity against human PC3 cells after 72 hrs by MTT assay; format: functional, cell-based; conditions: PC-3, 72 h; how it was run: as §1
DU-145 [2] = assay: Inhibition of colony formation in human DU145 cells after 21 days by crystal violet staining-based assay; format: functional, cell-based
How it was run: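 DU145 seeded 4000/well, grown 4 days, then medium with compound at various concentrations for 21 days; PBS washed, fixed in 4% paraformaldehyde, stained with 0.1% crystal violet; colonies (>10 cells) counted; inhibition = (1 − treated/control colonies) × 100%.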

DU-145 [3] = assay: Growth inhibition of human DU145 cells at 2.5 uM by MTT assay; format: functional, cell-based; conditions: TDE = time-dependent effect
How it was run: (§2)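 DU145 growth inhibition measured by MTT; time course at 24, 48 and 72 h; combination arm used recombinant TRAIL at 100 ng/mL together with compound (2.5 or 5.0 µM); mean ± SD, experiment repeated three times, Student's t test.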

DU-145 [4] = assay: Induction of apoptosis in human DU145 cells assessed as cell rounding at 5 uM after 24 hrs by Hoechst 33258 staining-based fluorescence microscopic analysis; format: functional
How it was run: (§3)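 DU145 seeded 1×10^5/well, adhered overnight, treated 24 h with compound alone or combined with TRAIL; stained with Hoechst 33258 for 30 min in the dark; nuclear morphology examined by fluorescence microscopy.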

DU-145 [5] = assay: Growth inhibition of human DU145 cells at 2.5 uM after 24 to 48 hrs by MTT assay; format: functional, cell-based; how it was run: as §2
DU-145 [6] = assay: Growth inhibition of human DU145 cells at 2.5 uM after 72 hrs in presence of TRAIL by MTT assay relative to control; format: functional; conditions: DU-145, 72 h, read-out: GI; how it was run: as §2
DU-145 [7] = assay: Induction of apoptosis in human DU145 cells assessed as chromatin shrinkage at 5 uM after 24 hrs by Hoechst 33258 staining-based fluorescence microscopic analysis; format: functional, cell-based; how it was run: as §3
DU-145 [8] = assay: Induction of apoptosis in human DU145 cells assessed as formation of apoptotic bodies at 5 uM after 24 hrs by Hoechst 33258 staining-based fluorescence microscopic analysis; format: functional, cell-based; how it was run: as §3
DU-145 [9] = assay: Induction of apoptosis in human DU145 cells assessed as cell rounding at 5 uM after 24 hrs in presence of TRAIL by Hoechst 33258 staining-based fluorescence microscopic analysis; format: functional; how it was run: as §3
DU-145 [10] = assay: Induction of apoptosis in human DU145 cells assessed as chromatin shrinkage at 5 uM after 24 hrs in presence of TRAIL by Hoechst 33258 staining-based fluorescence microscopic analysis; format: functional, cell-based; how it was run: as §3
DU-145 [11] = assay: Induction of apoptosis in human DU145 cells assessed as formation of apoptotic bodies at 5 uM after 24 hrs in presence of TRAIL by Hoechst 33258 staining-based fluorescence microscopic analysis; format: functional, cell-based; how it was run: as §3
DU-145 [12] = assay: Induction of apoptosis in human DU145 cells assessed as viable cells at 5 uM after 24 hrs by Annexin V-FITC/propidium iodide staining-based high content screening assay (reference value: 97.9%); format: functional; conditions: DU-145, 24 h, read-out: Activity
How it was run: (§4)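 DU145 seeded 3×10^5/well, grown 24 h, treated 24 h with compound alone or plus TRAIL; harvested, stained with Annexin V-FITC/PI per kit protocol, quantified by high content screening; mean ± SD of three experiments.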

DU-145 [13] = assay: Induction of apoptosis in human DU145 cells assessed as early apoptotic cells at 5 uM after 24 hrs by Annexin V-FITC/propidium iodide staining-based high content screening assay (reference value: 0.3%); format: functional; how it was run: as §4
DU-145 [14] = assay: Induction of apoptosis in human DU145 cells assessed as late apoptotic cells at 5 uM after 24 hrs by Annexin V-FITC/propidium iodide staining-based high content screening assay (reference value: 0.2%); format: functional; how it was run: as §4
DU-145 [15] = assay: Induction of apoptosis in human DU145 cells assessed as necrotic cells at 5 uM after 24 hrs by Annexin V-FITC/propidium iodide staining-based high content screening assay (reference value: 1.6%); format: functional; how it was run: as §4
DU-145 [16] = assay: Induction of apoptosis in human DU145 cells assessed as viable cells at 5 uM after 24 hrs in presence of TRAIL by Annexin V-FITC/propidium iodide staining-based high content screening assay (reference value: 97.9%); format: functional; conditions: DU-145, 24 h, read-out: Activity; how it was run: as §4
DU-145 [17] = assay: Induction of apoptosis in human DU145 cells assessed as early apoptotic cells at 5 uM after 24 hrs in presence of TRAIL by Annexin V-FITC/propidium iodide staining-based high content screening assay (reference value: 0.3%); format: functional; how it was run: as §4
DU-145 [18] = assay: Induction of apoptosis in human DU145 cells assessed as late apoptotic cells at 5 uM after 24 hrs in presence of TRAIL by Annexin V-FITC/propidium iodide staining-based high content screening assay (reference value: 0.2%); format: functional; how it was run: as §4
DU-145 [19] = assay: Induction of apoptosis in human DU145 cells assessed as necrotic cells at 5 uM after 24 hrs in presence of TRAIL by Annexin V-FITC/propidium iodide staining-based high content screening assay (reference value: 1.6%); format: functional; how it was run: as §4
DU-145 [20] = assay: Induction of apoptosis in human DU145 cells assessed as increase in caspase-3/7 activity at 2.5 to 10 uM after 24 hrs by Caspase-Glo 3/7 assay; format: functional, cell-based
How it was run: (§5)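 DU145 treated 24 h with compound alone or with TRAIL (100 ng/mL); caspase-3/7 activity measured by Caspase-Glo 3/7 luminescent protocol relative to untreated control; three independent experiments, mean ± SD, Student's t test.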

DU-145 [21] = assay: Induction of apoptosis in human DU145 cells assessed as increase in caspase-3/7 activity at 5 uM after 24 hrs in presence of TRAIL by Caspase-Glo 3/7 assay relative to control; format: functional; how it was run: as §5

Structure (SMILES): O=C(COc1ccc(C(=O)/C=C/c2ccccc2Cl)cc1)N[C@H]1CCOC1=O
- IC50 (MCF7): 17.4 µM
- IC50 (MGC-803): 27.1 µM
- IC50 (DU-145 [1]): 3.24 µM
- IC50 (PC-3): 4.61 µM
- inhibition (DU-145 [2]): Dose-dependent effect
- growth inhibition (GI) (DU-145 [3]): Tde
- Activity (DU-145 [4]): Active
- Activity (DU-145 [5]): Active
- inhibition of growth at 2.5 µM (DU-145 [6]): 50%
- Activity (DU-145 [7]): Active
- Activity (DU-145 [8]): Active
- Activity (DU-145 [9]): Active
- Activity (DU-145 [10]): Active
- Activity (DU-145 [11]): Active
- viability at 5 µM (DU-145 [12]): 90.1%
- Activity (DU-145 [13]): 6.4%
- Activity (DU-145 [14]): 1.7%
- Activity (DU-145 [15]): 1.7%
- viability at 5 µM (DU-145 [16]): 84.8%
- Activity (DU-145 [17]): 13.4%
- Activity (DU-145 [18]): 1.7%
- Activity (DU-145 [19]): 0.1%
- Activity (DU-145 [20]): Active
- fold change (FC) (DU-145 [21]): 3
